Results on 1 compound are retold here after ChEMBL document CHEMBL4152228, “Structural-based design, synthesis, and antitumor activity of novel alloxazine analogues with potential selective kinase inhibition” (Eur J Med Chem, 2018).

A word on the IC50: it is the concentration at which inhibition is half-maximal. A lower IC50 goes with greater potency in that assay.

The subject of test [1] is MCF7. Nature of the test: Antiproliferative activity against human MCF7 cells after 72 hrs by MTT assay. Format: functional, cell-based. Conditions: MCF7, 72 h. In a few lines:
(§1)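 MTT viability assay. Cells grown in RPMI-1640 with 10% heat-inactivated FBS, L-glutamine and 1% penicillin/streptomycin, used within 20 passages. Seeded at 5×10^3 cells/well, left overnight at 37 °C, then exposed to final concentrations of 0.005–50 µM (0.1% DMSO) for up to 72 h. MTT added for 3 h, formazan dissolved in DMSO, absorbance read at 550 nm. IC50 derived relative to untreated controls.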

The subject of test [2] is MCF7. In words: Induction of apoptosis in human MCF7 cells assessed as late apoptotic cells at 1 uM after 72 hrs by annexin V-FITC/propidium iodide staining-based flow cytometric method (reference value: 2.6%). In kind it is functional.
Test [3] relates to MCF7. In words: Induction of apoptosis in human MCF7 cells assessed as increase of early apoptotic cells at 1 to 10 uM after 72 hrs by annexin V-FITC/propidium iodide staining-based flow cytometric method relative to control. Format: functional. In a few lines: (§2)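 MCF-7 cells treated 72 h at final 1, 5, 10 µM, then annexin V-FITC/PI stained in pH 7.4 HEPES binding buffer and analysed by flow cytometry. Early or late apoptotic cell fraction expressed as percent change versus vehicle control: (sample − control)/control × 100. Triplicates.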
For orientation: A flow cytometer gives signals particle by particle.

Test [4] concerns MCF7. In words: Induction of apoptosis in human MCF7 cells assessed as viable cells at 5 uM after 72 hrs by annexin V-FITC/propidium iodide staining-based flow cytometric method (reference value: 76%). In kind it is functional. The following applies: MCF7, 72 h, read-out: Activity.
Test [5] deals with MCF7. Nature of the test: Induction of apoptosis in human MCF7 cells assessed as viable cells at 1 uM after 72 hrs by annexin V-FITC/propidium iodide staining-based flow cytometric method (reference value: 76%). In kind it is functional. The following applies: MCF7, 72 h, read-out: Activity.
The subject of test [6] is MCF7. In words: Induction of apoptosis in human MCF7 cells assessed as viable cells at 10 uM after 72 hrs by annexin V-FITC/propidium iodide staining-based flow cytometric method (reference value: 76%). In kind it is functional. Conditions: MCF7, 72 h, read-out: Activity.
The subject of test [7] is MCF7. In words: Induction of apoptosis in human MCF7 cells assessed as necrotic cells at 5 uM after 72 hrs by annexin V-FITC/propidium iodide staining-based flow cytometric method (reference value: 12.6%). In kind it is functional.
The subject of test [8] is MCF7. In words: Ratio of increase in late apoptotic cells to early apoptotic cells in human MCF7 cells at 10 uM after 72 hrs by annexin V-FITC/propidium iodide staining-based flow cytometric method. In kind it is functional.
The test system of test [9] is MCF7. In words: Induction of apoptosis in human MCF7 cells assessed as late apoptotic cells at 5 uM after 72 hrs by annexin V-FITC/propidium iodide staining-based flow cytometric method (reference value: 2.6%). Format: functional.
In the next test the test system is HCT-116. In words: Antiproliferative activity against human HCT116 cells after 72 hrs by MTT assay. Format: functional, cell-based. Conditions: HCT-116, 72 h. In a few lines: as §1
A general note: Formazan colour is commonly taken as a measure of viable cells.

Test [10] relates to MCF7. Nature of the test: Induction of apoptosis in human MCF7 cells assessed as early apoptotic cells at 5 uM after 72 hrs by annexin V-FITC/propidium iodide staining-based flow cytometric method (reference value: 9%). Format: functional.
In the next test the test system is K562. In words: Antiproliferative activity against human K562 cells after 72 hrs by MTT assay. Format: functional, cell-based. Conditions: K562, 72 h.
Test [11] has as its system MCF7. Nature of the test: Induction of apoptosis in human MCF7 cells assessed as late apoptotic cells at 10 uM after 72 hrs by annexin V-FITC/propidium iodide staining-based flow cytometric method (reference value: 2.6%). In kind it is functional.
For test [12], the system named is MCF7. In words: Induction of apoptosis in human MCF7 cells assessed as necrotic cells at 1 uM after 72 hrs by annexin V-FITC/propidium iodide staining-based flow cytometric method (reference value: 12.6%). Format: functional.
A short description of test [13]: Antiproliferative activity against human WM793B cells after 72 hrs by MTT assay. In kind it is functional, cell-based. In a few lines: as §1
For test [14], the system named is MCF7. Nature of the test: Induction of apoptosis in human MCF7 cells assessed as early apoptotic cells at 10 uM after 72 hrs by annexin V-FITC/propidium iodide staining-based flow cytometric method (reference value: 9%). In kind it is functional.
The test system of test [15] is MCF7. In words: Induction of apoptosis in human MCF7 cells assessed as increase of early apoptotic cells after 72 hrs by annexin V-FITC/propidium iodide staining-based flow cytometric method. In kind it is functional, cell-based. In a few lines:
as §2

The test system of test [16] is MCF7. In words: Induction of apoptosis in human MCF7 cells assessed as necrotic cells at 10 uM after 72 hrs by annexin V-FITC/propidium iodide staining-based flow cytometric method (reference value: 12.6%). In kind it is functional.
In the next test the test system is A2780. In words: Antiproliferative activity against human A2780 cells after 72 hrs by MTT assay. In kind it is functional, cell-based. The following applies: A2780, 72 h. In a few lines:
as §1

In test [17] the test system is MCF7. In words: Induction of apoptosis in human MCF7 cells assessed as early apoptotic cells at 1 uM after 72 hrs by annexin V-FITC/propidium iodide staining-based flow cytometric method (reference value: 9%). In kind it is functional.

For `O=c1[nH]c(NCc2ccc(CN3CCOCC3)cc2)nc2nc3ccc(Cl)cc3nc12`, the IC50 was 200 nM in the test with MCF7 [1]; 310 nM in the test on HCT-116; above 50000 nM in the test on K562; 40200 nM in [13]; 190 nM in the test with A2780. The Activity is recorded as 3.2% in the test on MCF7 [2]; 4% in the test with MCF7 [7]; 7.8% with MCF7 [9]; 14% in the test with MCF7 [10]; 16.4% with MCF7 [11]; 2.9% in the test on MCF7 [12]. Further, the Activity in the test with MCF7 [14] is 19.3%; in the test on MCF7 [15], “Dose-dependent effect”; in the test on MCF7 [16] it was 6.3%; in the test on MCF7 [17], 11.2%. For the same compound, in the test with MCF7 [3], the “fold change (FC)” value is on record as 2. Also, the viability at 5 µM with MCF7 [4] turned out to be 74.1%. For the same compound, in the test with MCF7 [5], the viability at 1 µM was determined as 82.6%. Further, the viability at 10 µM with MCF7 [6] was 58%. For the same compound, the Ratio in the test with MCF7 [8] is 7.
